In brackets after ≈: the same amount, converted by molar mass.
Columns and labels:
[1] = molecular target: T1, P2X purinoceptor 7 (Homo sapiens, UniProt Q99572); assay: Antagonist activity at P2X7R in human whole blood assessed as inhibition of LPS-induced IL-1beta production incubated for 30 mins followed by ATP addition for 30 mins by ELISA assay; assay type: tissue-based
T1 sequence (Q99572 whole entry): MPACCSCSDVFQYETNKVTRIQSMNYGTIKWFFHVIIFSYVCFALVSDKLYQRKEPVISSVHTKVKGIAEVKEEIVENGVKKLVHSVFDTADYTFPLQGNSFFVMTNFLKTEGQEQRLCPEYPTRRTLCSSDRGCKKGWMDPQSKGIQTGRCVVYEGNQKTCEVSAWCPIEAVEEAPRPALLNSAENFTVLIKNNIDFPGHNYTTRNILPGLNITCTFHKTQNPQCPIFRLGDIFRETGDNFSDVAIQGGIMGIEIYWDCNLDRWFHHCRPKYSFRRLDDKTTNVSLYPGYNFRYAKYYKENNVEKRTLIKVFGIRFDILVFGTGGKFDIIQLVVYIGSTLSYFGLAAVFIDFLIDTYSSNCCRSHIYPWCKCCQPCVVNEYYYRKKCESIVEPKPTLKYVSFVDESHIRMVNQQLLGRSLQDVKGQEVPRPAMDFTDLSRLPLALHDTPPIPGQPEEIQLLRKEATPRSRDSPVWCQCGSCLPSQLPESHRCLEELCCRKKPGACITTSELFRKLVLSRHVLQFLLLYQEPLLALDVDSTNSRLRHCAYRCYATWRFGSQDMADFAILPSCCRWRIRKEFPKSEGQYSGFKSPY

[2] = tested on: Salmonella typhimurium; assay: Genotoxicity in Salmonella typhimurium by Ames test; assay type: toxicity, organism-based; settings: salmonella enterica subsp. enterica serovar typhimurium
[3] = molecular target: T1, P2X purinoceptor 7; assay: Antagonist activity at human P2X7R expressed in BzATP-stimulated human 1321N1 cells incubated for 20 mins followed by BzATP stimulation measured every 1 sec for 60 secs followed by 3 sec intervals for 4 mins by FLIPR Ca2+ assay in presence of ionomycin; assay type: cell-based
In short: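 1321N1 cells stably expressing human P2X7R, stimulated with BzATP; calcium flux read on FLIPR. IC50 is the mean of n ≥ 2 runs, each including a positive control.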

[4] = tested on: Liver microsome; assay: Retention time of the compound in human liver microsomes at 20 uM by LC/UV chromatogram analysis; assay type: ADME
[5] = tested on: Liver microsome; assay: Retention time of the compound in rat liver microsomes at 20 uM by LC/UV chromatogram analysis; assay type: ADME
[6] = Intrinsic clearance in human liver microsomes assessed per mg of protein at 1 uM after 1 hr by LC/MS/MS analysis; assay type: ADME; settings: read-out: CLH
[7] = Intrinsic clearance in rat liver microsomes assessed per mg of protein at 1 uM after 1 hr by LC/MS/MS analysis; assay type: ADME; settings: read-out: CLH
[8] = Solubility of compound by lyophilization solubility assay; assay type: physicochemical
[9] = tested on: Liver microsome; assay: Drug metabolism in human liver microsomes assessed as GSH adduct UV peak area at 20 uM preincubated for 5 mins followed by NADPH addition measured after 60 mins by LC/MS/MS analysis relative to total area of GSH adduct, other metabolites, parent compound; assay type: ADME; settings: 1 h
[10] = Oral bioavailability in rat at 2 mg/kg administered as single dose; assay type: ADME, organism-based; settings: in vivo
In short: (§1)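 Rats given a single dose, iv 0.5 mg/kg or po 2 mg/kg, with n ≥ 2 per time point. Bioavailability is derived from the po and iv exposures. Vdss is reported in L/kg.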

[11] = tested on: Rattus norvegicus; assay: Dose normalized AUC in rat at 2 mg/kg, po administered as single dose; assay type: ADME, organism-based; settings: in vivo
In short: (§2)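 Single-dose rat PK: iv at 0.5 mg/kg and po at 2 mg/kg. n ≥ 2 animals per time point. Oral AUC normalized to dose; clearance, Vdss and half-life taken from the iv arm.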

[12] = Clearance in rat at 0.5 mg/kg, iv administered as single dose; assay type: ADME, organism-based; settings: in vivo; in short: as §2
[13] = Volume of distribution at steady state in rat at 2 mg/kg, po and 0.5 mg/kg, iv administered as single dose; assay type: ADME, organism-based; settings: in vivo, read-out: Vdss; in short: as §1
[14] = Half life in rat at 0.5 mg/kg, iv administered as single dose; assay type: ADME, organism-based; settings: in vivo; in short: as §2
[15] = molecular target: Cytochrome P450 2C9 (Homo sapiens, UniProt P11712); assay: Inhibition of human CYP2C9 by fluorescence assay; assay type: ADME
In short: (§3)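 IC50 values for CYP3A4, CYP2D6 and CYP2C9 from a fluorescence-based inhibition assay; average of n ≥ 2.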

[16] = molecular target: Cytochrome P450 2D6 (Homo sapiens, UniProt P10635); assay: Inhibition of human CYP2D6 by fluorescence assay; assay type: ADME; in short: as §3
[17] = molecular target: Cytochrome P450 3A4 (Homo sapiens, UniProt P08684); assay: Inhibition of human CYP3A4 by fluorescence assay; assay type: ADME; in short: as §3
[18] = Drug degradation in human plasma at 10 uM after 4 hrs by LC/MS/MS analysis; assay type: ADME, cell-free; settings: read-out: Drug degradation
[19] = tested on: Liver microsome; assay: Drug metabolism in rat liver microsomes assessed as GSH adduct UV peak area at 20 uM preincubated for 5 mins followed by NADPH addition measured after 60 mins by LC/MS/MS analysis relative to total area of GSH adduct, other metabolites, parent compound; assay type: ADME; settings: 1 h
[20] = tested on: Liver microsome; assay: Metabolic stability in human liver microsomes assessed as GSH adduct formation at 20 uM preincubated for 5 mins followed by NADPH addition measured after 60 mins by LC/MS/MS analysis; assay type: ADME; settings: 1 h
In short: (§4)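 Liver microsomes (human or rat) incubated with compound and glutathione. The GSH adduct is quantified by UV chromatography as % relative peak area versus the summed areas of GSH adduct, other metabolites and parent compound.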

[21] = tested on: Liver microsome; assay: Metabolic stability in rat liver microsomes assessed as GSH adduct formation at 20 uM preincubated for 5 mins followed by NADPH addition measured after 60 mins by LC/MS/MS analysis; assay type: ADME; settings: 1 h; in short: as §4
[22] = Drug level in solid phase treated with (4S)-N-[4-Chloro-5-(2-hydroxyethoxy)-2-methyl-phenyl]-4-(4-fluorophenyl)-2-oxo-3,4-dihydro-1H-pyridine-5-carboxamide after 1 month; assay type: physicochemical; settings: 730.5 h

Cytochrome P450 3A4, sequence (P08684 whole entry): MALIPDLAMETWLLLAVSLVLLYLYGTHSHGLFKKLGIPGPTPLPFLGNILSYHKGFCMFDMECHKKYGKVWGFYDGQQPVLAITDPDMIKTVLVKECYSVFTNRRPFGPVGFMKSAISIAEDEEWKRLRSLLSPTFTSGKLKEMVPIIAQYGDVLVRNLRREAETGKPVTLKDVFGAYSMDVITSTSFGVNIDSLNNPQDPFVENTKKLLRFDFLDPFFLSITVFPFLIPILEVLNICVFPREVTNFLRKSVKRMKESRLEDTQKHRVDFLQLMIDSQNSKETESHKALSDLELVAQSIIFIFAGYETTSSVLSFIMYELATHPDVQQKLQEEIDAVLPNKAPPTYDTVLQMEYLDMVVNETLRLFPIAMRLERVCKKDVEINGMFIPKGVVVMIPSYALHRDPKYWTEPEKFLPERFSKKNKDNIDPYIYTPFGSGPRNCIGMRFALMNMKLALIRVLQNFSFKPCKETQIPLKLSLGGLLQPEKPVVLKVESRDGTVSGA
Cytochrome P450 2D6, sequence (P10635 whole entry): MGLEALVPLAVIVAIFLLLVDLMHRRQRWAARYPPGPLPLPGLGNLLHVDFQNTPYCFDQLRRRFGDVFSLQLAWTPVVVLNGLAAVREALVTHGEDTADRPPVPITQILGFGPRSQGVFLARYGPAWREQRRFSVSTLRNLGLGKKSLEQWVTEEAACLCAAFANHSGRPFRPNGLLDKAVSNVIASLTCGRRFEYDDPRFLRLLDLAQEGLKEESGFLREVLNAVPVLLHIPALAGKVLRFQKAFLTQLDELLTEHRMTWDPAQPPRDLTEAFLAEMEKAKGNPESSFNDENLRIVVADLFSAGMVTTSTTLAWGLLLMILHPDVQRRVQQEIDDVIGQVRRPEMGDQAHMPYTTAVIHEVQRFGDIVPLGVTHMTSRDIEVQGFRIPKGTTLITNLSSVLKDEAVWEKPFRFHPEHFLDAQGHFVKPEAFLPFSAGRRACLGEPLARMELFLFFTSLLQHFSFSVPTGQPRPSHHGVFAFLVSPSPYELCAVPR
Cytochrome P450 2C9, sequence (P11712 whole entry): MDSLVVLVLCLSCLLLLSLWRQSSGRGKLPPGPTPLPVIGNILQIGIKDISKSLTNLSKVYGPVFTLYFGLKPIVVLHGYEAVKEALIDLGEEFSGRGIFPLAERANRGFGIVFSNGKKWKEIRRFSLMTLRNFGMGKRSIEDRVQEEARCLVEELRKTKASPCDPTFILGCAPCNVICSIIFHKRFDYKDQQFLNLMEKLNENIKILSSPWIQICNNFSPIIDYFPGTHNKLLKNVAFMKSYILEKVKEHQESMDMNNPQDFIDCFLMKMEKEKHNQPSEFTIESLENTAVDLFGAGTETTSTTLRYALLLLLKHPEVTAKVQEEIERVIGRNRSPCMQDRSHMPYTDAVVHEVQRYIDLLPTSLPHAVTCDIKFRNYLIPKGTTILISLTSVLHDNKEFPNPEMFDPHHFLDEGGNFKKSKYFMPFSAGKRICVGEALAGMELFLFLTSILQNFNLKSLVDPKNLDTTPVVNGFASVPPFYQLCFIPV

SMILES	IC50 [1]	Activity [2]	IC50 [3]	other results
Cc1ccc(-c2ccn[nH]c2=O)cc1NC(=O)C1=CN(C)C(=O)C[C@H]1c1ccc(F)cc1	20 nM	Toxic	–	–
COc1cc(Br)c(NC(=O)C2=CNC(=O)C[C@H]2c2cccc(F)c2)cc1OC	107 nM	–	9 nM	–
COc1cc(C)c(C)c(NC(=O)C2=CNC(=O)C[C@H]2c2ccc(F)cc2)c1	–	–	9 nM	–
COc1cc(NC(=O)N2C=CC(=O)C[C@H]2c2ccccc2)c(Br)cc1Cl	–	–	33 nM	–
COc1cc(I)c(CC(=O)N2C=CC(=O)C[C@H]2c2ccccc2)cc1OC	–	–	38 nM	–
COc1cc(Br)c(NC(=O)N2C=CC(=O)C[C@H]2c2ccc(F)cc2)cc1OC	–	–	9 nM	Retention_time [4]: 16.58 min; Retention_time [5]: 16.58 min
Cc1ccc(-c2ccnn(CCO)c2=O)cc1NC(=O)C1=CN(C)C(=O)C[C@H]1c1ccc(F)cc1	17 nM	Non-toxic	–	–
Cc1ccc(-n2ncccc2=O)cc1NC(=O)C1=CN(C)C(=O)C[C@H]1c1ccc(F)cc1	33 nM	Non-toxic	–	–
COc1cc(C)c(NC(=O)N2C=CC(=O)C[C@H]2c2ccc(F)cc2)cc1OC	–	–	12 nM	microsomal CLint at 1 µM [6]: 8.2 µL/min/mg; microsomal CLint at 1 µM [7]: 25 µL/min/mg
COc1cc(NC(=O)N2C=CC(=O)C[C@H]2c2ccc(F)cc2)c(Br)c(SC[C@H](NC(=O)CC[C@H](N)C(=O)O)C(=O)NCC(=O)O)c1O	–	–	–	Retention_time [4]: 10.74 min; Retention_time [5]: 10.74 min
CN1C=C(C(=O)Nc2cc(-c3ccn[nH]c3=O)ccc2F)[C@H](c2ccc(F)cc2)CC1=O	27 nM	Non-toxic	26 nM	–
Cc1cc(F)c(-c2ccnn(C)c2=O)cc1NC(=O)C1=CN(C)C(=O)C[C@H]1c1ccc(F)cc1	13 nM	Non-toxic	8 nM	solubility [8]: 322 µg/mL (≈ 693 µM); Stability [9]: Stable; bioavailability [10]: 64%; AUC [11]: 1121 ng·h/mL; clearance [12]: 17 mL/min/kg; Vd [13]: 1 L/kg; half-life [14]: 1 h; IC50 [15]: > 32000 nM; IC50 [16]: > 32000 nM; IC50 [17]: > 32000 nM
Cc1cc2cnn(CCO)c2cc1NC(=O)C1=CNC(=O)C[C@H]1c1ccc(F)cc1	47 nM	–	23 nM	–
Cc1cc(Cl)c(OCCO)cc1NC(=O)N1C=CC(=O)C[C@H]1c1ccc(F)cc1	–	–	9 nM	metabolised at 4 h, 10 µM [18]: 50%
COC[C@H](O)Cn1c(=O)cnn(-c2ccc(C)c(NC(=O)C3=CN(C)C(=O)C[C@H]3c3ccc(F)cc3)c2)c1=O	17 nM	Non-toxic	30 nM	solubility [8]: 1020 µg/mL (≈ 1910 µM); Stability [9]: Stable; Stability [19]: Stable; bioavailability [10]: 20%; AUC [11]: 279 ng·h/mL; clearance [12]: 23 mL/min/kg; Vd [13]: 1.2 L/kg; half-life [14]: 4 h; IC50 [15]: > 50000 nM; IC50 [16]: > 50000 nM; IC50 [17]: > 50000 nM
Cc1ccc(-c2ccnn(C)c2=O)cc1NC(=O)C1=CN(C)C(=O)C[C@H]1c1ccc(F)cc1	6 nM	Toxic	–	–
Cc1ccc(-n2ccccc2=O)cc1NC(=O)C1=CN(C)C(=O)N[C@H]1c1ccc(F)cc1	21 nM	Non-toxic	22 nM	–
COc1cc(I)c(CC(=O)N2C=CC(=O)CC2c2ccccc2)cc1OC (racemic)	–	–	104 nM	microsomal CLint at 1 µM [6]: 168 µL/min/mg; microsomal CLint at 1 µM [7]: 548 µL/min/mg
O=C1C=CN(C(=O)Nc2cc(OCCO)c(Cl)cc2Br)[C@H](c2ccc(F)cc2)C1	–	–	40 nM	–
COc1cc(NC(=O)N2C=CC(=O)C[C@@H]2c2ccccc2)c(Br)cc1Cl	–	–	> 10000 nM	–
O=C1C=CN(C(=O)Nc2ccc3ncccc3c2Br)[C@H](c2ccc(F)cc2)C1	–	–	–	Stability [20]: Stable; Stability [21]: Stable
Cc1cc(Cl)c(OCCO)cc1N	–	Toxic	–	Drug metabolism [22]: metabolite_detected
COc1cc(Br)c(NC(=O)N2C=CC(=O)CC2c2ccccc2)cc1OC (racemic)	–	–	39 nM	microsomal CLint at 1 µM [6]: 22 µL/min/mg; microsomal CLint at 1 µM [7]: 78 µL/min/mg
COc1cc(I)c(CC(=O)N2C=CC(=O)C[C@@H]2c2ccccc2)cc1OC	–	–	3800 nM	–
COc1cc(Br)c(CC(=O)N2C=CC(=O)CC2c2ccccc2)cc1OC (racemic)	–	–	92 nM	microsomal CLint at 1 µM [6]: 153 µL/min/mg; microsomal CLint at 1 µM [7]: 490 µL/min/mg
COc1cc(NC(=O)N2C=CC(=O)C[C@H]2c2ccc(F)cc2)c(Br)cc1F	–	–	32 nM	–
COc1cc(NC(=O)N2C=CC(=O)C[C@H]2c2ccc(F)cc2)c(Br)cc1Cl	–	–	37 nM	–

Reference: ChEMBL document CHEMBL3739255, “Novel Series of Dihydropyridinone P2X7 Receptor Antagonists” (J Med Chem, 2015)
